Results from different studies.
LATS1: Serine/threonine-protein kinase LATS1 (LATS1, Homo sapiens, UniProt O95835)
gag-pol reverse transcriptase: Gag-Pol polyprotein, reverse transcriptase (gag-pol, Human immunodeficiency virus 1, UniProt P03366)
CA1: Carbonic anhydrase 1 (CA1, Homo sapiens, UniProt P00915)
SLC18A2: Synaptic vesicular amine transporter (SLC18A2, Homo sapiens, UniProt Q05940)

SMILES	target	observed	action	technique	pH	notes	IC50 [µM]
CCCCCCCCCC(=O)CC(=O)Nc1ccccc1	Transcriptional activator protein LasR (lasR, Pseudomonas aeruginosa, UniProt P25084)	reporter gene	antagonist				1.1
NC/C(=C\F)COc1cccc(Cn2c(=S)[nH]c(=O)c3[nH]cnc32)c1	Diamine oxidase [copper-containing] (AOC1, Homo sapiens, UniProt P19801)	enzyme activity	inhibitor				> 30
OC1(c2ccc(-c3ccnc4[nH]cc(F)c34)cc2)CCNC1 (centres unmarked)	LATS1	target engagement in cells		BRET			10.3
CC(C)(C(=O)O)c1ccc(C(O)CCCN2CCC(C(O)(c3ccccc3)c3ccccc3)CC2)cc1 (centres unmarked)	Carbonic anhydrase 2 (CA2, Homo sapiens, UniProt P00918)	enzyme activity	inhibitor	absorbance	pH 7.4		28.4
C=CCCCNc1c2c([nH]c(=O)c1C(=O)OCC)CCC2	gag-pol reverse transcriptase	enzyme activity	inhibitor				> 100
O=C(O)COCCN1CCN(C(c2ccccc2)c2ccc(Cl)cc2)CC1 (centres unmarked)	CA1	enzyme activity	inhibitor	absorbance	pH 7.4		14.6
OCCN1CCN(CCCN2c3ccccc3Sc3ccc(C(F)(F)F)cc32)CC1	SLC18A2	transporter uptake	inhibitor				2.34
CN1CCC(CNc2ccc3ncc(-c4cccc(OC(F)(F)F)c4)n3n2)CC1	5-hydroxytryptamine receptor 3A (HTR3A, Homo sapiens, UniProt P46098)	ion current					3.48
OC1(c2ccc(-c3ccnc4[nH]cc(F)c34)cc2)CCCNCC1 (centres unmarked)	LATS1	enzyme activity	inhibitor	radiometric			0.017
Nc1nc2c(ncn2COCCO)c(=O)[nH]1	CA1	enzyme activity	inhibitor	absorbance	pH 7.4		10.8
CC(C)NCC(O)COc1ccc(COCCOC(C)C)cc1 (centres unmarked)	SLC18A2	transporter uptake	inhibitor				7.54
CC[C@H]1OC(=O)[C@H](C)[C@@H](O[C@H]2C[C@@](C)(OC)[C@@H](O)[C@H](C)O2)[C@H](C)[C@@H](O[C@@H]2O[C@H](C)C[C@H](N(C)C)[C@H]2O)[C@](C)(O)C[C@@H](C)CN(C)[C@H](C)[C@@H](O)[C@]1(C)O	CA1	enzyme activity	inhibitor	absorbance	pH 7.4		15
O=C(CCCN1CC=C(n2c(=O)[nH]c3ccccc32)CC1)c1ccc(F)cc1	SLC18A2	transporter uptake	inhibitor	radiometric		cell membranes	0.154
CCOC(=O)c1c(NCCCCN)c2c([nH]c1=O)CCC2	gag-pol reverse transcriptase	enzyme activity	inhibitor				> 100
CC(C)(C)NC(=O)C1CCN(Cc2cccc(/N=N/c3ccc(C(F)(F)F)cc3)c2)CC1	Atypical chemokine receptor 3 (ACKR3, Homo sapiens, UniProt P25106)	ligand displacement		BRET			> 10
OC1(c2ccc(-c3ccnc4[nH]cc(F)c34)cc2)CCCNC1 (centres unmarked)	LATS1	enzyme activity	inhibitor	radiometric			0.026
N#Cc1ccc2[nH]cc(CCCCN3CCN(c4ccc5oc(C(N)=O)cc5c4)CC3)c2c1	SLC18A2	transporter uptake	inhibitor	radiometric		cell membranes	0.069
Cc1cc(-c2ccnc3[nH]cc(F)c23)cc(F)c1[C@@]1(O)[C@H](C)CN(C(=O)CN)C[C@@H]1C	LATS1	target engagement in cells		BRET			0.0061
CC(C)Nc1cccnc1N1CCN(C(=O)c2cc3cc(NS(C)(=O)=O)ccc3[nH]2)CC1	SLC18A2	transporter uptake	inhibitor				4.04
CCOC(=O)c1c(NC(CC)CO)c2c([nH]c1=O)CCC2 (centres unmarked)	gag-pol reverse transcriptase	enzyme activity	inhibitor				> 100
O=C(CCCN1CCC(O)(c2ccc(Br)cc2)CC1)c1ccc(F)cc1	SLC18A2	transporter uptake	inhibitor				0.092
CN(C)CCC(c1ccccc1)c1ccccn1 (centres unmarked)	CA1	enzyme activity	inhibitor	absorbance	pH 7.4		20.4
OC1(c2ccc(-c3ccnc4[nH]cc(F)c34)cc2)CNC1	LATS1	target engagement in cells		BRET			28.4
